A selection: hits, their analogues and other compounds. The true share with any hit is near 3.8%.
Kir21 block = Kir2.1 (mouse) channel inhibition | P35561 | HEK293-Kir2.1, FluxOR thallium flux fluorescence; active compounds read low | B-score at 10 µM | actives 0.85% (n = 310,000);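 active = fluorescence ratio B-score at or below minus 3 SD of library scores, with starting-brightness B-score within 2 SD, cut at about -4.2 in these data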;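 note: channel flux triggered by added potassium and thallium sulfate stimulus; B-score of peak minus minimum fluorescence over baseline after thallium stimulus; more negative B-score means stronger Kir2.1 block with less thallium influx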
KCNQ1 act = potentiates or activates the human KCNQ1 potassium channel. P51787. CHO-K1 KCNQ1, thallium flux FluxOR fluorescence; active compounds read high. B-score at 10 µM. actives 0.35% (n = 310,000);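 active = fluorescence ratio B-score, a plate-corrected score, at least three library SD, with initial intensity B-score within 5 SD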
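Doses: Single concentration per compound, DMSO matched to controls | Test system: KCNQ1-transfected CHO-K1 cells | Timing: 90 min dye loading and 20 min compound exposure, both at room temperature | Measured by: Kinetic FluxOR thallium fluorescence, 10-s 1-Hz baseline, 110-s post-stimulus read | Medium: Assay buffer with matched DMSO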
KCNQ1 inh = inhibitors of human KCNQ1 potassium channel. P51787. CHO-K1 KCNQ1, FluxOR thallium flux fluorescence; active compounds read high. B-score at 10 µM. actives 1.3% (n = 310,000). AID 2642;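 active = compounds whose thallium flux B-score, printed positive for inhibition, exceeds three library SD while starting fluorescence stays within three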;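 note: channel opened by potassium depolarization with thallium stimulus after 20 min compound exposure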
KCNK3 block = human KCNK3 channel inhibition, primary screen. O14649. CHO-KCNK3 thallium flux, FluxOR fluorescence; active compounds read low. B-score at 10 µM. actives 0.84% (n = 340,000). AID 602410;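 active = B-score under library mean minus 4 SD, starting fluorescence ratio at most library mean plus 5 SD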;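 note: more negative B-score means stronger inhibition of thallium flux through KCNK3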
hERG protect = shields human hERG channel from block by proarrhythmic agents | Q12809 | CHO-hERG, FluxOR thallium flux, dofetilide IC70 present | activation (rescue from dofetilide block), less the hit threshold, % at 10 µM | actives 0.51% (n = 310,000);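 active = activation above the mean of controls blocked by dofetilide plus 5 SD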;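 note: thallium influx through hERG after potassium depolarization seen as dye fluorescence rise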
KCNK9 inh = human KCNK9 channel inhibition; B-score at 10 µM; AID 488922; Q9NPC2; actives 1.2% (n = 310,000); HEK293 KCNK9, FluxOR thallium flux fluorescence; active compounds read low;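 active = ratio B-score over 3 SD below the library mean, with starting fluorescence within 5 SD of its mean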;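 note: negative B-score means less thallium flux so channel inhibition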
KCNK9 block conf = human KCNK9 inhibitor confirmation | shares compounds with KCNK9 inh | HEK293 KCNK9 cells, FluxOR thallium flux fluorescence | inhibition, % at 10 µM | actives 43% (n = 4,900);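 active = thallium signal inhibited by more than 5 SD of the compound-free buffer control wells, on both duplicate plates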
Kir21 sel = selectivity of KCNK9 modulators against mouse Kir2.1 | AID 492993 | inhibition, % at 10 µM | shares compounds with KCNK9 inh | actives 4% (n = 4,900) | Kir2.1 cells, FluxOR thallium flux fluorescence;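 active = thallium signal drop more than 5 SD beyond the mean of the no-compound control wells, seen in both duplicate plates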;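 note: signal is fluorescence rise after thallium addition divided by baseline fluorescence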
KCNK9 uninduced = second counter-screen for KCNK9 modulators: effect in non-induced cells; inhibition, % at 10 µM; shares compounds with KCNK9 inh; actives 40% (n = 4,900); non-induced KCNK9-HEK293, FluxOR thallium flux; AID 492997;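 active = thallium signal drop beyond 5 SD of the untreated control mean, on both duplicate plates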
Numbers stand for hits; . = inactive; / = no result given.

SMILES	Kir21 block	KCNQ1 act	KCNQ1 inh	KCNK3 block	hERG protect	KCNK9 inh	KCNK9 block conf	Kir21 sel	KCNK9 uninduced
O=C(COc1ccc2ccccc2c1)N1c2ccccc2Sc2ccccc21	.	.	.	.	.	-12.8	55.5%	.	45.5%
O=c1c2c3c(sc2n(CCN2CCCC2)c(=O)n1Cc1ccco1)CCCCC3	.	.	.	.	.	.	/	/	/
O=C(NCc1ccc2c(c1)OCO2)C1CCCN1C(=O)Nc1ccc(Cl)cc1 (centres undefined)	.	.	.	.	.	.	/	/	/
CCN(CC)C(=O)Cn1cc(C(=O)C(=O)N2CCN(c3ccc(OC)cc3)CC2)c2ccccc21	.	.	.	.	.	.	/	/	/
CCOC(=O)C1=C(C)OC(N)=C(C#N)C1c1cccs1 (centres undefined)	.	.	.	.	.	.	/	/	/
COc1ccc(/C=C2\N=C(c3ccccc3)NNC2=O)cc1	.	.	.	.	.	.	/	/	/
CCN(CC)c1nc(C(N)=O)cc(-c2ccccc2)n1	.	.	.	.	.	-8.5	.	.	.
CC1Cc2ccccc2N1C(=S)NC1CCCC1 (centres undefined)	.	.	.	.	.	.	.	.	.
COc1ccccc1OCCNC(=O)Cc1ccc(Cl)c(Cl)c1	.	.	.	.	.	.	/	/	/
Cc1csc(C(=O)O)c1NC(=O)c1cccc([N+](=O)[O-])c1	.	.	.	.	.	.	/	/	/
CC1(CCC(=O)N2CCCC(Nc3ccc(F)cc3)C2)CC1 (centres undefined)	-6.11	.	.	.	.	.	.	.	.
COc1cccc(CNC(=O)CCS(=O)(=O)Cc2ccc(C)cc2)c1	.	.	.	.	.	.	/	/	/
CCN(C[C@H]1N[C@@](CC)(C(=O)OC)[C@H]2C(=O)N(Cc3ccccc3)C(=O)[C@@H]12)C(=O)NC(C)C	/	/	/	.	/	/	/	/	/
c1ccc2cc(OCCOCCOc3ccc4ccccc4c3)ccc2c1	.	.	.	.	.	.	.	.	.
COc1ccc(CC(O)COS(N)(=O)=O)cc1 (centres undefined)	.	.	.	.	.	.	/	/	/
O=C(COC(=O)C1CC2CCCC(C1)C2=O)NNC(=O)c1ccccc1F (centres undefined)	.	.	.	.	.	.	/	/	/
COC(=O)c1c(NC(=O)Cn2nc(C(F)F)cc2C(F)F)sc(C)c1C	.	.	.	.	.	.	/	/	/
COCC(Cc1ccccc1)NC(=O)Cn1cc(C)c(=O)[nH]c1=O (centres undefined)	/	/	/	.	/	/	/	/	/
COc1ccc(OC)c(NC(=O)c2ccc(-c3cccs3)cc2)c1	.	.	.	.	.	-13	66%	.	35%
Cc1cc(C(=O)N2CCN(S(=O)(=O)c3ccc(F)c(Cl)c3)CC2)c(C)o1	/	/	/	.	/	/	/	/	/
CC(=O)Nc1ccc(/C=C2\Sc3ccccc3C2=O)cc1	.	.	.	.	.	.	/	/	/
O=C(CC1CCCC1)N1CCCC(Nc2ccc(F)cc2)C1 (centres undefined)	.	.	.	.	.	.	.	.	.
CC(=C/c1ccc(C(C)C)cc1)/C=N/NC(=O)CSc1ccccn1	.	.	.	.	.	-20	60%	.	45%
CCN(CC)c1ccc(-c2nn3c(-c4n[nH]c5c4CCC5)nnc3s2)cc1	.	.	.	-9	.	-14	44%	.	36%
CN1CCN(S(=O)(=O)c2ccc3c(c2)CC(=O)N3C)CC1	.	.	.	.	.	-10	35%	.	.
O=[N+]([O-])c1cc(Cl)ccc1N1CCCC1	.	.	.	.	.	.	/	/	/
Cc1cccc(N2CCN(C(=S)c3ccc(-c4ccccc4[N+](=O)[O-])o3)CC2)c1	.	.	.	.	.	.	.	.	.
COc1ccccc1NC(=O)CSC1=NC(=O)C(Cc2ccccc2)C(=O)N1 (centres undefined)	.	.	.	.	.	.	/	/	/
COc1c(O)ccc(/C=N\NC(=O)c2ccc3c(c2)OCO3)c1[N+](=O)[O-]	.	.	.	.	.	.	/	/	/
